Measurements published in publication PMC2532710 (Nucleic Acids Research, 2008).
Entries after “also recorded” stand apart in the source; their conditions may differ.

Experiments:
Cre/HJ complex = settings: cited from earlier work
HJ-4AP1 = experiment: 2-AP fluorescence titration of additional peptides, HJ-4AP1; assay type: binding
How it was run: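 Test peptides (C-terminal amides, dissolved in DMSO) titrated as dimers at 0.05, 0.2, 0.8, 3.2 and 6.4 μM into 0.2 μM 2-AP-labelled HJ in 20 mM Tris-HCl pH 7.8, 100 mM NaCl, 1 mM EDTA, 1.6% DMSO at 24°C. Equilibrated ≥3 min with stirring. Excitation 315 nm, emission 365–375 nm. Adenine-substituted junction spectrum subtracted.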

protein-free HJ DNA = experiment: peptide/RecG band shift assay on HJ; assay type: binding; settings: gel shift assays, data not shown

WKHYNY
quenching effect on 2-AP with Cre/HJ complex (Cre/HJ complex): concentration-dependent quenching effect on 2-AP | 2-AP quenching / interaction with 4AP1 in HJ (HJ-4AP1; 0.2 μM substrate, pH 7.8, 100 mM NaCl, 1.6% DMSO, peptide dimer 0.05-6.4 μM): does not interact; also recorded: almost no quenching | 2-AP quenching (HJ-4AP1; up to 32-fold excess of peptide dimer (6.4 μM)): little if any effect | binding to protein-free HJ (protein-free HJ DNA): has not been detected; also recorded: does not bind protein-free junctions
